Assay [1] deals with Escherichia coli. Kind of assay: Antibacterial activity against Escherichia coli O157 at 100 ug/ml after 24 hrs by paper disc diffusion technique. In kind it is functional. Particulars: O157, 24 h, read-out: IZ. A general note: A growth-free zone around the sample is the usual read-out of agar diffusion tests.
Assay [2] concerns Escherichia coli. Kind of assay: Antibacterial activity against Escherichia coli O157 after 24 hrs by agar streak dilution method. It counts as functional. Particulars: O157, 24 h.
Assay [3] relates to Salmonella typhimurium. Kind of assay: Antibacterial activity against Salmonella Typhimurium at 100 ug/ml after 24 hrs by paper disc diffusion technique. In kind it is functional, Salmonella enterica subsp. enterica serovar Typhimurium. Particulars: Salmonella enterica, read-out: IZ. The procedure, abridged:
(§1)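 Paper disc diffusion on Mueller Hinton agar, autoclaved at 120 °C for 30 min. Medium at 40–50 °C was seeded at 1 ml/100 ml with a 10^5 cfu/ml suspension matched to 0.9 McFarland. It was poured 3–4 mm deep, and discs with compound in DMSO were laid on it. Plates were pre-incubated 1 h at room temperature, then 37 °C for 24 h. The inhibition zone was measured.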

For assay [4], the system named is Salmonella typhimurium. Briefly: Antibacterial activity against Salmonella Typhimurium after 24 hrs by agar streak dilution method. It counts as functional, Salmonella enterica subsp. enterica serovar Typhimurium. Particulars: Salmonella enterica. A digest of the protocol:
(§2)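 Agar streak dilution on Mueller Hinton agar. Compound stock in DMSO was added in graded amounts to molten sterile agar at 40–50 °C. This was poured 3–4 mm deep and left to solidify. Bacterial suspension of about 10^5 cfu/ml was applied to the serially diluted plates. Plates were incubated at 37 °C for 24 h to read the MIC. Strains were food-poisoning isolates from animal byproducts.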

The test system of assay [5] is Listeria monocytogenes. Briefly: Antibacterial activity against Listeria monocytogenes at 100 ug/ml after 24 hrs by paper disc diffusion technique. Particulars: read-out: IZ. It counts as functional. A digest of the protocol:
as §1

Assay [6] relates to Listeria monocytogenes. Briefly: Antibacterial activity against Listeria monocytogenes after 24 hrs by agar streak dilution method. It counts as functional. The procedure, abridged:
as §2

The subject of assay [7] is Staphylococcus aureus. Kind of assay: Antibacterial activity against Staphylococcus aureus at 100 ug/ml after 24 hrs by paper disc diffusion technique. It counts as functional. The settings on record: read-out: IZ. The procedure, abridged:
as §1

In assay [8] the test system is Staphylococcus aureus. Briefly: Antibacterial activity against Staphylococcus aureus after 24 hrs by agar streak dilution method. It counts as functional. The procedure, abridged: as §2
Assay [9] has as its system Pseudomonas aeruginosa. Briefly: Antibacterial activity against Pseudomonas aeruginosa at 100 ug/ml after 24 hrs by paper disc diffusion technique. In kind it is functional. The settings on record: read-out: IZ. The procedure, abridged:
as §1

For assay [10], the system named is Pseudomonas aeruginosa. Briefly: Antibacterial activity against Pseudomonas aeruginosa after 24 hrs by agar streak dilution method. In kind it is functional. A digest of the protocol:
as §2

Assay [11] concerns Bacillus cereus. Kind of assay: Antibacterial activity against Bacillus cereus at 100 ug/ml after 24 hrs by paper disc diffusion technique. It counts as functional. The settings on record: read-out: IZ. The procedure, abridged: as §1
The subject of assay [12] is Bacillus cereus. Briefly: Antibacterial activity against Bacillus cereus after 24 hrs by agar streak dilution method. In kind it is functional. A digest of the protocol: as §2
In assay [13] the test system is Candida albicans. Kind of assay: Antifungal activity against Candida albicans at 100 ug/ml after 48 hrs by paper disc diffusion technique. It counts as functional. Particulars: read-out: IZ. The procedure, abridged: (§3)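 Paper disc diffusion on Sabouraud dextrose agar, autoclaved at 120 °C for 30 min. Medium at 40–50 °C was seeded at 1 ml/100 ml with a 10^5 cfu/ml fungal suspension matched to 0.9 McFarland. It was poured 3–4 mm deep, and compound discs in DMSO were applied. Plates were pre-incubated 1 h at room temperature, then 28 °C for 48 h. The inhibition zone was recorded.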

The test system of assay [14] is Candida albicans. Kind of assay: Antifungal activity against Candida albicans after 48 hrs by agar streak dilution method. It counts as functional. A digest of the protocol:
(§4)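 Fungal MIC by agar streak dilution on Sabouraud dextrose agar. Compound stock in DMSO was added in graded amounts to molten sterile medium at 40–50 °C. This was poured 3–4 mm deep and left to solidify. Fungal suspension of about 10^5 cfu/ml was applied to the serially diluted plates. Plates were incubated at 37 °C for 48 h.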

Assay [15] deals with Aspergillus flavus. Briefly: Antifungal activity against Aspergillus flavus at 100 ug/ml after 48 hrs by paper disc diffusion technique. It counts as functional. The settings on record: read-out: IZ. A digest of the protocol:
as §3

In assay [16] the test system is Aspergillus flavus. Briefly: Antifungal activity against Aspergillus flavus after 48 hrs by agar streak dilution method. It counts as functional. The procedure, abridged:
as §4

Structures are written as SMILES. Values after ≈ are worked out from the molar mass of the structure shown.

Our source for the zone of inhibition and MIC values is ChEMBL document CHEMBL1208666, “Novel 6,8-dibromo-4(3H)quinazolinone derivatives of anti-bacterial and anti-fungal activities” (2010).

In the case of `O=C(N/N=C/c1ccc2ccccc2c1)c1ccc(-n2c(-c3ccccc3)nc3c(Br)cc(Br)cc3c2=O)cc1`, the zone of inhibition at 100 µg/mL in [1] stood at 13 mm; in assay [3], 12 mm; in assay [5] it was 16 mm; in assay [7], 14 mm; in assay [9], 13 mm; in assay [11], 12 mm. The zone of inhibition at 100 µg/mL in [13] came to 13 mm; in assay [15], 26 mm. Also, the MIC in assay [2] amounted to 25 µg/mL (≈ 38.3 µM); in assay [4], 50 µg/mL (≈ 76.6 µM); in assay [6], 3.12 µg/mL (≈ 4.79 µM); in assay [8], 25 µg/mL (≈ 38.3 µM); in [10], 25 µg/mL (≈ 38.3 µM); in [12], 50 µg/mL (≈ 76.6 µM). The MIC in [14] amounted to 25 µg/mL (≈ 38.3 µM); in [16], 0.39 µg/mL (≈ 0.598 µM).

As for `Cc1ccc(C2SCC(=O)N2NC(=O)c2ccc(-n3c(-c4ccccc4)nc4c(Br)cc(Br)cc4c3=O)cc2)cc1` (configuration not stated), the zone of inhibition at 100 µg/mL in assay [1] stood at 9 mm; in [3], 15 mm; in assay [5], 10 mm; in assay [7], 10 mm; in assay [9] it was 16 mm; in assay [11] it was 9 mm. Moreover, the zone of inhibition at 100 µg/mL in assay [13] worked out at 10 mm; in [15] it was 16 mm. Further, the MIC in assay [2] is over 50 µg/mL; in assay [4], 7 µg/mL (≈ 10.1 µM); in assay [6], 50 µg/mL (≈ 72.4 µM); in assay [8], over 50 µg/mL; in assay [10], 10.1 µg/mL (≈ 14.6 µM); in assay [12], 50 µg/mL (≈ 72.4 µM). Moreover, the MIC is 30 µg/mL (≈ 43.5 µM) in assay [14] and 12.5 µg/mL (≈ 18.1 µM) in [16].

In general, MIC refers to the lowest concentration that inhibits growth of the organism. A higher MIC goes with a less susceptible organism.
